This is an account of results in ChEMBL document CHEMBL3576771, “Molecular determinants of biased agonism at the dopamine D₂ receptor” (J Med Chem, 2015).

Each structure is given as a SMILES string. Where only a bound is given, the exact number is not on record here.

Test [1] concerns the target T1, D(2) dopamine receptor (Homo sapiens, UniProt P14416). The test is described as follows: Intrinsic activity at human dopamine D2S receptor expressed in HEK293 cells co-transfected with Galphai2 assessed as [35S]GTPgammaS binding after 30 mins by [35S]GTPgammaS incorporation assay. The format is functional, cell-based. A general note: GTPγS is a poorly hydrolysed GTP analogue; its binding reports G protein activation.

Test [2] deals with T1, D(2) dopamine receptor. The test is described as follows: Agonist activity at ARMS2-PK2-tagged human dopamine D2S receptor expressed in HEK293 cells co-expressing (EA)-tagged beta arrestin fusion protein assessed as recruitment of beta-arrestin-2 after 5 hrs by chemiluminescence assay. The format is cell-based.
Test [3] has as its target T1, D(2) dopamine receptor. Briefly: Displacement of [3H]spiperone from human dopamine D2S receptor transfected in CHO cells after 1 hr by scintillation counting analysis. In kind it is cell-based. A general note: Loss of bound radioactivity is the signal in a displacement assay; it reports binding, not function.
The target of test [4] is T1, D(2) dopamine receptor. Briefly: Displacement of [3H]spiperone from human dopamine D2L receptor transfected in CHO cells after 1 hr by scintillation counting analysis. In kind it is cell-based.
In test [5] the target is T1, D(2) dopamine receptor. Briefly: Intrinsic activity at human dopamine D2S receptor expressed in HEK293 cells co-transfected with Galpha0i assessed as [35S]GTPgammaS binding after 30 mins by [35S]GTPgammaS incorporation assay relative to quinpirole. In kind it is functional, cell-based. The gist of the method: (§1)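 HEK293 membranes cotransfected with D2L or D2S plus PTX-insensitive Gαo1; 30 μg/mL protein with compounds and 10 μM GDP preincubated 30 min, 37 °C; then 0.10 nM [35S]GTPγS for 30 min, 37 °C; GF/B filtration.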

Test [6] in a line: Displacement of [3H]WAY100635 from poricne cerebral cortex 5-HT1A receptor by scintillation counting analysis. The format is tissue-based, Sus scrofa.
Test [7] concerns the target T1, D(2) dopamine receptor. The test is described as follows: Intrinsic activity at human dopamine D2S receptor expressed in HEK293 cells co-transfected with Galpha0i assessed as [35S]GTPgammaS binding after 30 mins by [35S]GTPgammaS incorporation assay. The format is functional, cell-based.
Test [8] is described as follows: Displacement of [3H]prazosin from poricne cerebral cortex alpha1 adrenergic receptor by scintillation counting analysis. In kind it is tissue-based, Sus scrofa.
A further test addresses D(1A) dopamine receptor (Homo sapiens, UniProt P21728). Briefly: Displacement of [3H]SCH23390 from human dopamine D1 receptor transfected in HEK293 cells after 1 hr by scintillation counting analysis. In kind it is cell-based.
Test [9] addresses T1, D(2) dopamine receptor. Briefly: Agonist activity at ARMS2-PK2-tagged human dopamine D2S receptor expressed in HEK293 cells co-expressing (EA)-tagged beta arrestin fusion protein assessed as recruitment of beta-arrestin-2 after 5 hrs by chemiluminescence assay relative to quinpirole. The format is cell-based. The gist of the method: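 Transient transfection of D2S (ProLink-tagged) into HEK293 cells stably expressing EA-tagged β-arrestin-2; 5000 cells seeded, 24 h.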

For test [10], the target named is T1, D(2) dopamine receptor. The test is described as follows: Intrinsic activity at human dopamine D2L receptor expressed in HEK293 cells co-transfected with Galpha0i assessed as [35S]GTPgammaS binding after 30 mins by [35S]GTPgammaS incorporation assay. The format is functional, cell-based.
The target of test [11] is T1, D(2) dopamine receptor. Briefly: Intrinsic activity at human dopamine D2S receptor expressed in HEK293 cells co-transfected with Galphai2 assessed as [35S]GTPgammaS binding after 30 mins by [35S]GTPgammaS incorporation assay relative to quinpirole. The format is functional, cell-based. The settings on record: in the assay text read “after 75 mins” for “after 30 mins”. The gist of the method: (§2)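 Membranes from HEK293 cells cotransfected with D2L or D2S and PTX-insensitive Gαi2; 30 μg/mL protein, 10 μM GDP and compounds preincubated 30 min at 37 °C, then 0.10 nM [35S]GTPγS added for 75 min at 37 °C; filtration.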

The target in another test is D(1B) dopamine receptor (Homo sapiens, UniProt P21918). The test is described as follows: Displacement of [3H]SCH23390 from human dopamine D5 receptor transfected in HEK293 cells after 1 hr by scintillation counting analysis. In kind it is cell-based.
The target in test [12] is T1, D(2) dopamine receptor. The test is described as follows: Intrinsic activity at human dopamine D2L receptor expressed in HEK293 cells co-transfected with Galpha0i assessed as [35S]GTPgammaS binding after 30 mins by [35S]GTPgammaS incorporation assay relative to quinpirole. In kind it is functional, cell-based. The gist of the method:
as §1

The target in a further test is D(3) dopamine receptor (Homo sapiens, UniProt P35462). Briefly: Displacement of [3H]spiperone from human dopamine D3 receptor transfected in CHO cells after 1 hr by scintillation counting analysis. In kind it is cell-based.
In test [13] the target is 5-hydroxytryptamine receptor 2A (Homo sapiens, UniProt P28223). The test is described as follows: Displacement of [3H]ketanserin from human 5-HT2A receptor transfected in HEK293 cells by scintillation counting analysis. In kind it is cell-based.
The next test deals with T2, D(4) dopamine receptor (Homo sapiens, UniProt P21917).
T2 sequence (P21917 whole entry): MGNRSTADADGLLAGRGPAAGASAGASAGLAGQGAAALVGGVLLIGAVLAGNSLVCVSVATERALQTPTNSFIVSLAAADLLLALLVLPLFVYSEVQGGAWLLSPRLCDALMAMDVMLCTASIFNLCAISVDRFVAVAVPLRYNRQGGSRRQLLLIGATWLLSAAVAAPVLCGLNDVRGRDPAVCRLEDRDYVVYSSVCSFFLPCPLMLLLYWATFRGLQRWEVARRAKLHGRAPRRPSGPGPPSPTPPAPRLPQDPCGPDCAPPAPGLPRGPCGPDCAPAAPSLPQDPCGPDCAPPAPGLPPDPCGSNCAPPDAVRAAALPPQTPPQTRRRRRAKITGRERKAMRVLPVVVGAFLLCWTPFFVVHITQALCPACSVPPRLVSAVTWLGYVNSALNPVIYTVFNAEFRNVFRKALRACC
The test is described as follows: Displacement of [3H]spiperone from human dopamine D4.4 receptor transfected in CHO cells after 1 hr by scintillation counting analysis. The format is cell-based.

In test [14] the target is T1, D(2) dopamine receptor. The test is described as follows: Intrinsic activity at human dopamine D2L receptor expressed in HEK293 cells co-transfected with Galphai2 assessed as [35S]GTPgammaS binding after 30 mins by [35S]GTPgammaS incorporation assay relative to quinpirole. The format is functional, cell-based. The settings on record: in the assay text read “after 75 mins” for “after 30 mins”. Summed up: as §2

The target in test [15] is T1, D(2) dopamine receptor. The test is described as follows: Intrinsic activity at human dopamine D2L receptor expressed in HEK293 cells co-transfected with Galphai2 assessed as [35S]GTPgammaS binding after 30 mins by [35S]GTPgammaS incorporation assay. In kind it is functional, cell-based.
In test [16] the target is D(1A) dopamine receptor (Sus scrofa) (UniProt P50130). Briefly: Displacement of [3H]SCH23390 from porcine dopamine D1 receptor in striatal membranes after 1 hr by scintillation counting analysis.
Sequence of D(1A) dopamine receptor (Sus scrofa) (P50130 whole entry, looked up): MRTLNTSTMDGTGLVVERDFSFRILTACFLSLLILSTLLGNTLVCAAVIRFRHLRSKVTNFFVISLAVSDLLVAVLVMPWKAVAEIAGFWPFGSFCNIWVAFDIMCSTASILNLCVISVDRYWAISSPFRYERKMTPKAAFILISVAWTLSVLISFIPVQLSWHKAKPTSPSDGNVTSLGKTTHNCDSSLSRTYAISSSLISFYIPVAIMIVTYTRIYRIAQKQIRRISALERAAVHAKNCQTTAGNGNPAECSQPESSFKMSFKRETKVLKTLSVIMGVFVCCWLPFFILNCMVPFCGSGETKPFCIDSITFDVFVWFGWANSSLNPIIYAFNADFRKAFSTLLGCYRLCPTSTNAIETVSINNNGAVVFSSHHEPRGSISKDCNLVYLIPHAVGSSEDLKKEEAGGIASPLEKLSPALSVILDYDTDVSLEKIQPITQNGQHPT

Sequence of 5-hydroxytryptamine receptor 2A (P28223 whole entry): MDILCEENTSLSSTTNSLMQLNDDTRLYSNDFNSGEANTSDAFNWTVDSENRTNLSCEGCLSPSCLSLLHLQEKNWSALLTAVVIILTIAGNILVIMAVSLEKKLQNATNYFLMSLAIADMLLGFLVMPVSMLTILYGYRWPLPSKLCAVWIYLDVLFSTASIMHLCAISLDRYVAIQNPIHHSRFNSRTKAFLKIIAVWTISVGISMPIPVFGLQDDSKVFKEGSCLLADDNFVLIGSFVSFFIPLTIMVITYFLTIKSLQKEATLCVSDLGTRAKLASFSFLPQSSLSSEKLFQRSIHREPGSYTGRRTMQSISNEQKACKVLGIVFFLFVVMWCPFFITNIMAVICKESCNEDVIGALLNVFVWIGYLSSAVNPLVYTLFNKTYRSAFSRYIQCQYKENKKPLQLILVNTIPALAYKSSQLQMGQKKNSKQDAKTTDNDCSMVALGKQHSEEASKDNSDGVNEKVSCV
Sequence of D(1A) dopamine receptor (P21728 whole entry, the tested form may be a part): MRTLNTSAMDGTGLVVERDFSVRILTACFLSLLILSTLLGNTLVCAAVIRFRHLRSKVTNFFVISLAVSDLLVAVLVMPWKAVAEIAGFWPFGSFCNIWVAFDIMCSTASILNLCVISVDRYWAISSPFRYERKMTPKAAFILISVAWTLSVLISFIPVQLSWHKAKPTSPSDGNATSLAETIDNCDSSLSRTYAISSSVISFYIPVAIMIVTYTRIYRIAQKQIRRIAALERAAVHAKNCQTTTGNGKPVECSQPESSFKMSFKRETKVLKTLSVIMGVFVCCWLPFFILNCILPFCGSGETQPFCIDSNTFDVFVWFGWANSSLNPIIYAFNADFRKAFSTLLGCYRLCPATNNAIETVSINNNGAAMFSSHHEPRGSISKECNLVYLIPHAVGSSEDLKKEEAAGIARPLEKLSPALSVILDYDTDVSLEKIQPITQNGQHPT
Sequence of D(3) dopamine receptor (P35462 whole entry): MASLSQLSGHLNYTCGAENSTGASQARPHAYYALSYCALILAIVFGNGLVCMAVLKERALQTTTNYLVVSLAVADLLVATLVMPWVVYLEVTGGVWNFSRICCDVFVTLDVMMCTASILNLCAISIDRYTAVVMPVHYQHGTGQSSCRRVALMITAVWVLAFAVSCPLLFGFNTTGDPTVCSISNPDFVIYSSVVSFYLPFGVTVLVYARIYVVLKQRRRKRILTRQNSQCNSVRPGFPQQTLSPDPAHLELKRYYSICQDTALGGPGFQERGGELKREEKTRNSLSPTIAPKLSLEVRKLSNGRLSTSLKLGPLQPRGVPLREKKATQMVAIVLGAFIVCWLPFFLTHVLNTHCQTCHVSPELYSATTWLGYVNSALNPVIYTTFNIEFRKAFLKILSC
T1 sequence (P14416 whole entry): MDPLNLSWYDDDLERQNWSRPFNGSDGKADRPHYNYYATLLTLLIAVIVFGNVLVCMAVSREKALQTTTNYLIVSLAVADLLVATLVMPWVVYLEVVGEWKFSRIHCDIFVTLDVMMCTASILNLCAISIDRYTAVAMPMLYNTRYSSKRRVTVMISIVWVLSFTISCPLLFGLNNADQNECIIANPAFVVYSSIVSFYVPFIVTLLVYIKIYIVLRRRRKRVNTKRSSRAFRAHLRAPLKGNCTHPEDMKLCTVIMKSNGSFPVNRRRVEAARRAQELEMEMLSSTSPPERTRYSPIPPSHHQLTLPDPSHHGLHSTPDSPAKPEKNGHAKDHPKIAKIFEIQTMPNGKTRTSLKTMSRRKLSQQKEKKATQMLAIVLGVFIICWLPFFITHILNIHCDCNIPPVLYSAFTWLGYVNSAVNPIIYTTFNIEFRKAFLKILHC
Sequence of D(1B) dopamine receptor (P21918 whole entry): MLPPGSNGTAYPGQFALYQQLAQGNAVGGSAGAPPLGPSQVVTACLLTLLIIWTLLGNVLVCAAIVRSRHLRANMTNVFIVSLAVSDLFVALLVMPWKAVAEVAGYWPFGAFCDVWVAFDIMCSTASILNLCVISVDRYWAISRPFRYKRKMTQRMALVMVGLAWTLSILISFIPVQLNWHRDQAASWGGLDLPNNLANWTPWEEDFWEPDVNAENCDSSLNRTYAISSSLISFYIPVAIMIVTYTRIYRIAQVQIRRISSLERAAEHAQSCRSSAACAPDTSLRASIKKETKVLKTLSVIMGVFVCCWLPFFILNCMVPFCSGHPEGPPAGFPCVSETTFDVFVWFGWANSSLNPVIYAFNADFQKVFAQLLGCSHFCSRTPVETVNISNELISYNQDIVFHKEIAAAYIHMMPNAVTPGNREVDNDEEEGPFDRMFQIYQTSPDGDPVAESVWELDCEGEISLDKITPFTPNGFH

Broadly, the EC50 is the concentration giving half of the maximal effect. One may read the Ki as a measure of affinity in units of concentration, obtained from inhibition or displacement. Low readings indicate higher affinity, high ones lower affinity. Usually Emax stands for the greatest response seen or fitted, relative to the assay's reference. As to `CCCCn1cc(CCCOc2ccc(C(=O)NCCCCN(CCC)[C@H]3CCc4c(O)cccc4C3)cc2OC)nn1`, the EC50 was 0.004 µM on D(2) dopamine receptor [1]; 0.0014 µM at D(2) dopamine receptor [2]; 0.0021 µM at D(2) dopamine receptor [7]; 0.0031 µM on D(2) dopamine receptor [10]; 0.0029 µM on D(2) dopamine receptor [15]. Moreover, the inhibition constant Ki is 0.00054 µM on D(2) dopamine receptor [3]; 0.00047 µM on D(2) dopamine receptor [4]; 0.022 µM in test [6]; 0.085 µM in [8]; 2.9 µM on D(1A) dopamine receptor; 0.7 µM on D(1B) dopamine receptor. Also, the inhibitory constant (Ki) was 0.00021 µM at D(3) dopamine receptor, 0.71 µM in test [13] and 0.0094 µM on D(4) dopamine receptor. Also, the maximum response (Emax) at D(2) dopamine receptor [5] turned out to be 110%; on D(2) dopamine receptor [9] it was 94%; at D(2) dopamine receptor [11], 97%; at D(2) dopamine receptor [12], 90%; on D(2) dopamine receptor [14] it was 99%.

`CCCCn1cc(CCCOc2ccc(C(=O)NCCCCN(CCC)[C@@H]3CCc4c(O)cccc4C3)cc2OC)nn1`: the results for the EC50 at D(2) dopamine receptor [2], on D(2) dopamine receptor [7] and at D(2) dopamine receptor [10] were 0.03 µM, 0.83 µM and 0.53 µM, respectively. The Ki at D(2) dopamine receptor [3] amounted to 0.03 µM; on D(2) dopamine receptor [4], 0.018 µM; in [6], 0.2 µM; in test [8], 0.48 µM; on D(1A) dopamine receptor it was 23 µM; at D(1B) dopamine receptor it was 21 µM. Besides, the inhibition constant Ki on D(3) dopamine receptor is 0.0012 µM; in test [13], 1 µM; at D(4) dopamine receptor, 0.29 µM. Further, the Emax at D(2) dopamine receptor [5] was 27%; at D(2) dopamine receptor [9], 56%; at D(2) dopamine receptor [11], under 5%; at D(2) dopamine receptor [12] it was 36%; at D(2) dopamine receptor [14], under 5%.

Consider `C#CC1=CC[C@H](N(CCC)CCCCNC(=O)c2ccc(-c3ccccc3)cc2)CC1`, for which the inhibition constant Ki worked out at 18 µM in [16]; 0.11 µM in test [6]; 1.8 µM in test [8]; 28 µM in test [13]; 0.06 µM on D(4) dopamine receptor. Besides, the Emax at D(2) dopamine receptor [5] is 100%; on D(2) dopamine receptor [9] it was 93%; at D(2) dopamine receptor [14], 73%.

Consider `C#CC1=CC[C@@H](N(CCC)CCCCNC(=O)c2ccc(-c3ccccc3)cc2)CC1`, for which the Ki in [16] was 13 µM; in test [6], 0.16 µM; in [8] it was 0.62 µM; in test [13] it was 9 µM; at D(4) dopamine receptor, 0.03 µM. Also, the Emax is 104% on D(2) dopamine receptor [5], 93% at D(2) dopamine receptor [9], 100% at D(2) dopamine receptor [11] and 92% at D(2) dopamine receptor [12].

Turning to `C#CC1=CC[C@@H](N(CCC)CCCCNC(=O)c2ccc(OCCCc3cn(CCCC)nn3)c(OC)c2)CO1`, the 50% effective concentration (EC50) at D(2) dopamine receptor [1] turned out to be 0.66 µM; at D(2) dopamine receptor [2], 0.38 µM; at D(2) dopamine receptor [7] it was 0.11 µM; on D(2) dopamine receptor [10] it was 0.052 µM; at D(2) dopamine receptor [15], 0.028 µM. For the same molecule, the inhibition constant Ki at D(2) dopamine receptor [3] was determined as 0.0029 µM; on D(2) dopamine receptor [4], 0.0016 µM; in [6], 0.13 µM; in test [8], 1 µM; at D(1A) dopamine receptor, 2.6 µM; at D(1B) dopamine receptor, 24 µM. The Ki at D(3) dopamine receptor amounted to 0.00063 µM; in test [13] it was 8 µM; on D(4) dopamine receptor, 0.03 µM. The maximum response (Emax) came to 92% at D(2) dopamine receptor [5]; 88% at D(2) dopamine receptor [9]; 94% on D(2) dopamine receptor [11]; 99% on D(2) dopamine receptor [12]; 61% on D(2) dopamine receptor [14].

Consider `CCCCn1cc(CCCOc2ccc(C(=O)NCCCCN(CCC)CCc3ccc(O)c4[nH]c(=O)ccc34)cc2OC)nn1`, for which the EC50 worked out at 1.7 µM on D(2) dopamine receptor [1]; 0.14 µM at D(2) dopamine receptor [2]; 0.98 µM at D(2) dopamine receptor [7]; 3.8 µM on D(2) dopamine receptor [10]; 7.3 µM on D(2) dopamine receptor [15]. The Ki was determined as 0.053 µM on D(2) dopamine receptor [3]; 0.024 µM at D(2) dopamine receptor [4]; 2.8 µM in test [6]; 2.4 µM in [8]; 4.6 µM at D(1A) dopamine receptor; 25 µM at D(1B) dopamine receptor. In addition, the Ki on D(3) dopamine receptor was determined as 0.0016 µM; in test [13], 3.6 µM; on D(4) dopamine receptor, 0.8 µM. The maximum response (Emax) at D(2) dopamine receptor [5] worked out at 87%; at D(2) dopamine receptor [9], 86%; at D(2) dopamine receptor [11], 85%; at D(2) dopamine receptor [12], 82%; on D(2) dopamine receptor [14], 84%.

`C#CC1=CC[C@H](N(CCC)CCCCNC(=O)c2ccc(OCCCc3cn(CCCC)nn3)c(OC)c2)CO1`: the concentration for a half-maximal effect (EC50) at D(2) dopamine receptor [1] came to 2.9 µM; at D(2) dopamine receptor [2], 0.48 µM; at D(2) dopamine receptor [7], 0.41 µM; at D(2) dopamine receptor [10] it was 0.09 µM; at D(2) dopamine receptor [15], 1.9 µM. Moreover, the Ki is 0.01 µM at D(2) dopamine receptor [3]; 0.0049 µM at D(2) dopamine receptor [4]; 0.81 µM in test [6]; 0.86 µM in [8]; 3.9 µM on D(1A) dopamine receptor; 48 µM on D(1B) dopamine receptor. The Ki on D(3) dopamine receptor stood at 0.0022 µM; in test [13], 14 µM; at D(4) dopamine receptor, 0.18 µM. Further, the Emax on D(2) dopamine receptor [5] turned out to be 108%; at D(2) dopamine receptor [9], 101%; on D(2) dopamine receptor [11], 89%; at D(2) dopamine receptor [12], 88%; at D(2) dopamine receptor [14], 84%.
